Experimental data: ChEMBL document CHEMBL3588757, “Structure-based design, synthesis and biological testing of piperazine-linked bis-epipodophyllotoxin etoposide analogs” (Bioorg Med Chem, 2015)

Columns and labels:
Assay type in all cases: functional
HCT-15 [1] = assay: Cytotoxicity against human HCT15 cells assessed as cell growth at 50 uM by SRB assay; settings: read-out: Activity
Outline: (§1)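 Measured in the NCI-60 human tumour cell line panel using five-dose testing. Growth was recorded at each dose for each cell line, and a GI50 was derived for each line.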

LOX IMVI = assay: Cytotoxicity against human LOXIMVI cells assessed as cell growth at 50 uM by SRB assay; settings: read-out: Activity
[2] = Cytotoxicity against human NCI-ADR-RES cells assessed as cell growth at 50 uM by SRB assay; settings: read-out: Activity
CCRF-CEM [3] = assay: Cytotoxicity against human CCRF-CEM cells by SRB assay
A549 = assay: Cytotoxicity against human A549/ATCC cells by SRB assay
COLO 205 [4] = assay: Cytotoxicity against human COLO205 cells by SRB assay
HCC 2998 = assay: Cytotoxicity against human HCC2998 cells by SRB assay; outline: as §1
KM12 = assay: Cytotoxicity against human KM12 cells by SRB assay
Outline: (§2)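 NCI-60 panel screen; 5-dose testing giving GI50 per cell line, plus a single 10 µM one-dose test. Method details not given beyond the NCI screen.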

OVCAR-5 = assay: Cytotoxicity against human OVCAR5 cells by SRB assay; outline: as §2
UO-31 = assay: Cytotoxicity against human UO31 cells by SRB assay; outline: as §2
PC-3 [5] = assay: Cytotoxicity against human PC3 cells by SRB assay; outline: as §2
MCF7 [6] = assay: Cytotoxicity against human MCF7 cells by SRB assay; outline: as §2
MDA-MB-231 = assay: Cytotoxicity against human MDA-MB-231/ATCC cells by SRB assay; outline: as §2
RPMI-8226 = assay: Cytotoxicity against human RPMI8226 cells assessed as cell growth at 0.005 uM by SRB assay; settings: read-out: Activity
HCT-116 = assay: Cytotoxicity against human HCT116 cells assessed as cell growth at 0.005 uM by SRB assay; settings: read-out: Activity; outline: as §1
SW-620 = assay: Cytotoxicity against human SW620 cells assessed as cell growth at 0.005 uM by SRB assay; settings: read-out: Activity
SK-OV-3 [7] = assay: Cytotoxicity against human SKOV3 cells assessed as cell growth at 0.005 uM by SRB assay; settings: read-out: Activity
MCF7 [8] = assay: Cytotoxicity against human MCF7 cells assessed as cell growth at 0.005 uM by SRB assay; settings: read-out: Activity
CCRF-CEM [9] = assay: Cytotoxicity against human CCRF-CEM cells assessed as cell growth at 0.05 uM by SRB assay; settings: read-out: Activity
HOP-62 [10] = assay: Cytotoxicity against human HOP62 cells assessed as cell growth at 0.05 uM by SRB assay; settings: read-out: Activity; outline: as §1
NCI-H23 = assay: Cytotoxicity against human NCI-H23 cells assessed as cell growth at 0.05 uM by SRB assay; settings: read-out: Activity
NCI-H460 = assay: Cytotoxicity against human NCI-H460 cells assessed as cell growth at 0.05 uM by SRB assay; settings: read-out: Activity
HCT-15 [11] = assay: Cytotoxicity against human HCT15 cells assessed as cell growth at 0.05 uM by SRB assay; settings: read-out: Activity; outline: as §1
SF-295 = assay: Cytotoxicity against human SF295 cells assessed as cell growth at 0.05 uM by SRB assay; settings: read-out: Activity
SK-OV-3 [12] = assay: Cytotoxicity against human SKOV3 cells assessed as cell growth at 0.05 uM by SRB assay; settings: read-out: Activity
PC-3 [13] = assay: Cytotoxicity against human PC3 cells assessed as cell growth at 0.05 uM by SRB assay; settings: read-out: Activity
SR = assay: Cytotoxicity against human SR cells assessed as cell growth at 0.5 uM by SRB assay; settings: read-out: Activity
COLO 205 [14] = assay: Cytotoxicity against human COLO205 cells assessed as cell growth at 0.5 uM by SRB assay; settings: read-out: Activity
SF-268 = assay: Cytotoxicity against human SF268 cells assessed as cell growth at 0.5 uM by SRB assay; settings: read-out: Activity
SF-539 = assay: Cytotoxicity against human SF539 cells assessed as cell growth at 0.5 uM by SRB assay; settings: read-out: Activity
OVCAR-3 = assay: Cytotoxicity against human OVCAR3 cells assessed as cell growth at 0.5 uM by SRB assay; settings: read-out: Activity
786-0 = assay: Cytotoxicity against human 786-0 cells assessed as cell growth at 0.5 uM by SRB assay; settings: read-out: Activity
SN12C = assay: Cytotoxicity against human SN12C cells assessed as cell growth at 0.5 uM by SRB assay; settings: read-out: Activity
DU-145 = assay: Cytotoxicity against human DU145 cells assessed as cell growth at 0.5 uM by SRB assay; settings: read-out: Activity; outline: as §1
MCF7 [15] = assay: Cytotoxicity against human MCF7 cells assessed as cell growth at 0.5 uM by SRB assay; settings: read-out: Activity
HCT-15 [16] = assay: Cytotoxicity against human HCT15 cells assessed as cell growth at 5 uM by SRB assay; settings: read-out: Activity; outline: as §1
[17] = Cytotoxicity against human NCI-ADR-RES cells assessed as cell growth at 5 uM by SRB assay; settings: read-out: Activity
A498 = assay: Cytotoxicity against human A498 cells assessed as cell growth at 5 uM by SRB assay; settings: read-out: Activity
MCF7 [18] = assay: Cytotoxicity against human MCF7 cells assessed as cell growth at 5 uM by SRB assay; settings: read-out: Activity
HOP-62 [19] = assay: Cytotoxicity against human HOP62 cells assessed as cell growth at 50 uM by SRB assay; settings: read-out: Activity; outline: as §1
[20] = read-out: LC50 (the source's name)
[21] = read-out: pLC50 (the source's name) (converted)

With `COc1cc([C@@H]2c3cc4c(cc3[C@@H](NC(=O)CN3CCN(CCCCCCN5CCN(CC(=O)N[C@@H]6c7cc8c(cc7[C@@H](c7cc(OC)c(O)c(OC)c7)[C@H]7C(=O)OC[C@@H]76)OCO8)CC5)CC3)[C@H]3COC(=O)[C@H]23)OCO4)cc(OC)c1O` the growth at 50 µM (HCT-15 [1]) was 60%, the growth at 50 µM (LOX IMVI) was -8% and the growth at 50 µM [2] was 87%. For the same molecule, the GI50 (CCRF-CEM [3]; read-out: GI50) was 0.253 µM, the CC50 (CCRF-CEM [3]; [20]) was over 50 µM and the TGI (CCRF-CEM [3]; read-out: TGI) was over 50 µM. For the same molecule, the GI50 (CCRF-CEM [3]; read-out: pGI50 (converted)) was 0.251 µM, the CC50 (CCRF-CEM [3]; [21]) was over 50.1 µM and the TGI (CCRF-CEM [3]; read-out: pTGI) was over 50.1 µM. It also gave a GI50 (A549; read-out: GI50) of 0.919 µM, a CC50 (A549; [20]) of over 50 µM and a TGI (A549; read-out: TGI) of 15.2 µM. The GI50 (A549; read-out: pGI50 (converted)) was 0.912 µM, the CC50 (A549; [21]) was over 50.1 µM and the TGI (A549; read-out: pTGI (converted)) was 15.1 µM. It also gave a GI50 (COLO 205 [4]; read-out: GI50) of 5.79 µM, a CC50 (COLO 205 [4]; [20]) of over 50 µM and a TGI (COLO 205 [4]; read-out: TGI) of 44.7 µM. For the same molecule, the GI50 (COLO 205 [4]; read-out: pGI50 (converted)) was 5.75 µM, the CC50 (COLO 205 [4]; [21]) was over 50.1 µM and the TGI (COLO 205 [4]; read-out: pTGI (converted)) was 44.7 µM. It also gave a GI50 (HCC 2998; read-out: GI50) of 9.47 µM, a CC50 (HCC 2998; [20]) of over 50 µM and a TGI (HCC 2998; read-out: TGI) of 38.3 µM. For the same molecule, the GI50 (HCC 2998; read-out: pGI50 (converted)) was 9.55 µM, the CC50 (HCC 2998; [21]) was over 50.1 µM and the TGI (HCC 2998; read-out: pTGI (converted)) was 38 µM. For the same molecule, the GI50 (KM12; read-out: GI50) was 3.79 µM, the CC50 (KM12; [20]) was over 50 µM and the TGI (KM12; read-out: TGI) was over 50 µM. For the same molecule, the GI50 (KM12; read-out: pGI50 (converted)) was 3.8 µM, the CC50 (KM12; [21]) was over 50.1 µM and the TGI (KM12; read-out: pTGI (converted)) was over 50.1 µM. For the same molecule, the GI50 (OVCAR-5; read-out: GI50) was 7.24 µM, the CC50 (OVCAR-5; [20]) was over 50 µM and the TGI (OVCAR-5; read-out: TGI) was over 50 µM. For the same molecule, the GI50 (OVCAR-5; read-out: pGI50 (converted)) was 7.24 µM, the CC50 (OVCAR-5; [21]) was over 50.1 µM and the TGI (OVCAR-5; read-out: pTGI (converted)) was over 50.1 µM. The GI50 (UO-31; read-out: GI50) was over 50 µM, the CC50 (UO-31; [20]) was over 50 µM and the TGI (UO-31; read-out: TGI) was over 50 µM. The GI50 (UO-31; read-out: pGI50 (converted)) was over 50.1 µM, the CC50 (UO-31; [21]) was over 50.1 µM and the TGI (UO-31; read-out: pTGI (converted)) was over 50.1 µM. The GI50 (PC-3 [5]; read-out: GI50) was 6.87 µM, the CC50 (PC-3 [5]; [20]) was over 50 µM and the TGI (PC-3 [5]; read-out: TGI) was over 50 µM. The GI50 (PC-3 [5]; read-out: pGI50 (converted)) was 6.92 µM, the CC50 (PC-3 [5]; [21]) was over 50.1 µM and the TGI (PC-3 [5]; read-out: pTGI (converted)) was over 50.1 µM. It also gave a GI50 (MCF7 [6]; read-out: GI50) of 0.195 µM, a CC50 (MCF7 [6]; [20]) of over 50 µM and a TGI (MCF7 [6]; read-out: TGI) of over 50 µM. It also gave a GI50 (MCF7 [6]; read-out: pGI50 (converted)) of 0.195 µM, a CC50 (MCF7 [6]; [21]) of over 50.1 µM and a TGI (MCF7 [6]; read-out: pTGI (converted)) of over 50.1 µM. The GI50 (MDA-MB-231; read-out: GI50) was 13.6 µM, the CC50 (MDA-MB-231; [20]) was over 50 µM and the TGI (MDA-MB-231; read-out: TGI) was over 50 µM. It also gave a GI50 (MDA-MB-231; read-out: pGI50 (converted)) of 13.5 µM, a CC50 (MDA-MB-231; [21]) of over 50.1 µM and a TGI (MDA-MB-231; read-out: pTGI (converted)) of over 50.1 µM. It also gave a growth at 0.005 µM (RPMI-8226) of 102%, a growth at 0.005 µM (HCT-116) of 93% and a growth at 0.005 µM (SW-620) of 97%. The growth at 0.005 µM (SK-OV-3 [7]) was 104%, the growth at 0.005 µM (MCF7 [8]) was 80% and the growth at 0.05 µM (CCRF-CEM [9]) was 95%. The growth at 0.05 µM (HOP-62 [10]) was 96%, the growth at 0.05 µM (NCI-H23) was 102% and the growth at 0.05 µM (NCI-H460) was 89%. It also gave a growth at 0.05 µM (HCT-15 [11]) of 93%, a growth at 0.05 µM (SF-295) of 93% and a growth at 0.05 µM (SK-OV-3 [12]) of 107%. The growth at 0.05 µM (PC-3 [13]) was 90%, the growth at 0.5 µM (SR) was 22% and the growth at 0.5 µM (COLO 205 [14]) was 60%. The growth at 0.5 µM (SF-268) was 74%, the growth at 0.5 µM (SF-539) was 71% and the growth at 0.5 µM (OVCAR-3) was 103%. It also gave a growth at 0.5 µM (786-0) of 82%, a growth at 0.5 µM (SN12C) of 78% and a growth at 0.5 µM (DU-145) of 89%. The growth at 0.5 µM (MCF7 [15]) was 31%, the growth at 5 µM (HCT-15 [16]) was 82% and the growth at 5 µM [17] was 107%. The growth at 5 µM (A498) was 54%, the growth at 5 µM (MCF7 [18]) was 12% and the growth at 50 µM (HOP-62 [19]) was -22%.
